Screening results: PubChem, several laboratories
The full list was thinned out, with hits kept by preference.
UPR XBP1 act: activators of adaptive XBP1 UPR arm, primary screen, cell-based, CHO-XBP1 luciferase reporter, luminescence, uHTS. activation, % at 20 µM. actives 0.33% (n = 330,000). IRE1-XBP1 UPR activation; percent of tunicamycin response, DMSO as zero;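 active = versus positive control, 20 µM dose yields 30% or more activation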
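Material: CHO-XBP1 cells stably carrying IRE1-XBP1-driven luciferase reporter | Medium: F12 with 10% serum | Compound dosing: 20 µM single concentration, DMSO 1% | Incubation: Overnight seeding at 37 °C, 6 h compound treatment at 37 °C | Detection: Steady-Glo luminescence read | Read-out basis: % activation of reporter signal versus tunicamycin and DMSO controls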
CHOP UPR activ: activators of apoptotic CHOP UPR arm, primary screen, cell-based, CHO-CHOP luciferase reporter, luminescence, uHTS. AID 449763, 2010. UPR activation; percent of tunicamycin response over DMSO baseline. activation, % at 10 µM. actives 0.34% (n = 330,000);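 active = at 10 µM dose, activation of 40% or more, normalized to positive control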
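Evaluation: % reporter activation, DMSO baseline versus tunicamycin full activation; System: CHO-CHOP luciferase reporter cell line; Input: 500 cells/well; Incubation: 6 h compound treatment, 37 °C; Measured by: Steady-Glo luciferase luminescence; Dosing: one dose, 10 µM in 0.5% DMSO; Buffer or medium: F12 medium, 10% FBS; Benchmarks: positive tunicamycin 10 µg/mL, negative DMSO alone.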
CHOP inh: inhibitors of CHOP promoter induction, primary screen, cell-based, unfolded protein response, luciferase reporter | CHO-K1 CHOP-promoter luciferase, tunicamycin-induced, 15-18 h | inhibition, % at 10 µM | actives 3.8% (n = 220,000);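 active = compounds that reduced the stress-induced luciferase reporter signal by more than about 70% of percent inhibition, limit read from the data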
L major viab: Leishmania major promastigote growth inhibition, primary screen; inhibition, % at 10 µM; actives 9% (n = 200,000); AID 1063, 2008; Leishmania major promastigotes, resazurin fluorescence viability; in the data active = inhibition above about 50%;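 also: promastigotes grown with compound for 44 hours at 28 °C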
T cruzi repl: inhibitors of intracellular T. cruzi growth, primary screen, luminescence, NIH3T3 host cells; T. cruzi beta-gal in NIH3T3, 90 h; inhibition, % (concentration not given with the values); actives 1.4% (n = 300,000); AID 1885, 2009;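 active = mean inhibition across valid replicates above about 55%, limit read from the data; inconclusive = mean below that limit but half or more replicates reach it; inactive = mean below it, under half of replicates reach it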;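 also: signal also drops with host cell toxicity which is not excluded here; higher percent means less beta-gal luminescence so fewer parasites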
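Test system: β-gal T. cruzi (Tulahuen C4) inside NIH/3T3 cells / Quantity: 5,000 cells/well / Measured by: luminescence from GalScreen with 0.05% NP40, read after 60 min / Medium: DMEM plus 2% FBS / Measure: parasite load inhibition, % / Reagent: Tulahuen C4 trypomastigotes, 5000/well / Schedule: co-culture of at least 90 h after 3 h attachment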
Dynein transport: inhibitors of GR-EGFP nuclear translocation, primary screen, dynein cargo transport inhibitor project, imaging, high-content, 3617.4 mouse cells | test concentration mostly 20 µM; stimulated with dexamethasone, 1 µM; hits give low values | actives 0.47% (n = 220,000) | z-score, hits read low | AID 1381, 2008;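 active = plate z-score of nuclear minus cytoplasmic receptor signal below a set negative limit, without overly bright fluorescence or cell loss, cut at about -3.5 in these data, passing the limit was not always enough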;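 also: z-score of nuclear minus cytoplasmic ring GR-EGFP intensity difference per well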
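Buffer or medium: tet-free, stripped-serum medium; reagent: dexamethasone at 1.0 µM final, 30 min; incubation: 48 h induction, 1 h compound, 30 min dex at 37 °C; measured by: formaldehyde fixation, Hoechst nuclear stain, 10x automated fluorescence imaging; read-out: nuclear-to-cytoplasmic GR-EGFP distribution per well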
CHOP confirm: retest of CHOP induction inhibitors, confirmation, cell-based; shares compounds with CHOP inh; CHO-CHOP promoter luciferase reporter, tunicamycin-induced, luminescence; inhibition, % at 10 µM; actives 45% (n = 2,100);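 active = mean of three repeat readings of reporter signal inhibition above a set limit, cut at about 70% in these data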
Of the large screens only hits and unclear results are named; the others gave an inactive call (follow-up assays come after a bar, where shown).

COc1cccc(N2CCN(c3nc(C)cc(C)c3C#N)CC2)c1	none (no result: CHOP inh, L major viab, Dynein transport)
Fc1ccc(-c2nn(-c3ccccc3)cc2CNCc2ccccc2)cc1	CHOP inh 100.9, L major viab 80.2, T cruzi repl inconclusive | CHOP confirm 123.4
c1ccc(Nc2c(-c3ccco3)nc3ccccn23)cc1	none
CC1CCc2c(sc3ncn(CC(=O)N=Nc4c(O)[nH]c5ccccc45)c(=O)c23)C1 (stereo unspecified)	CHOP inh 105 (no result: L major viab) | CHOP confirm 113
COc1cc(-c2nc3cnccn3c2Nc2ccc(C(C)C)cc2)ccc1O	CHOP inh 110 | CHOP confirm inactive
O=[N+]([O-])c1ccc(N2CCN(c3ccccc3O)CC2)c(Cl)c1	CHOP inh 96 | CHOP confirm inactive
Cc1cc(C)cc(-n2c(N)c(C(=O)Nc3c(C)n(C)n(-c4ccccc4)c3=O)c3nc4ccccc4nc32)c1	CHOP inh 105, L major viab 76, T cruzi repl 56 | CHOP confirm inactive
COc1ccc(C2c3c4c(n(C)c3CCN2C)CCN(C)C4c2ccc(OC)cc2)cc1 (stereo unspecified)	none
O=c1c2c(-c3ccccc3)csc2nc2c3ccccc3c(NCCN3CCOCC3)nn12	CHOP inh 105.8, L major viab 100.5 (no result: UPR XBP1 act, CHOP UPR activ) | CHOP confirm inactive
Cc1ccc(C)c(Nc2nc(-c3ccncc3)nc3ccccc23)c1	none (no result: CHOP inh, L major viab, Dynein transport)
CCc1ccc(NC(=O)CSc2nnnn2C)cc1	none (no result: CHOP inh, L major viab, Dynein transport)
O=C1CC(c2ccccc2Cl)CC(O)=C1C=Nc1ccccc1 (stereo unspecified)	CHOP inh 103 | CHOP confirm 104
COc1ccccc1NC(=O)CSc1nccc(-c2ccco2)n1	none (no result: CHOP inh, L major viab, T cruzi repl, Dynein transport)
Cc1cc(C2=NNC(=NC3CC3)SC2)c(C)n1-c1ccccc1F	CHOP inh 105, L major viab 77 | CHOP confirm 125
O=C(O)C1C2CCC(C2)C1C(=O)NCCc1ccccc1 (stereo unspecified)	none (no result: CHOP inh, L major viab, Dynein transport)
O=C(Nc1cccc(Cl)c1)C1CCCN(S(=O)(=O)c2ccc(F)cc2)C1 (stereo unspecified)	CHOP inh 99.2 | CHOP confirm inactive
N#CC1=C(N)C(C#N)(C#N)C(c2cccnc2)C2CC(c3ccccc3)CC=C12 (stereo unspecified)	CHOP inh 96.3, L major viab 55.3 | CHOP confirm inactive
CN(C)CCCn1c(SCC(=O)Nc2nc(-c3cccc(Br)c3)cs2)nc2ccccc2c1=O	CHOP inh 106, T cruzi repl 68 (no result: L major viab) | CHOP confirm 105
CC(C)Cn1c(N)c(C(=O)COC(=O)CC23CC4CC(CC(C4)C2)C3)c(=O)n(C)c1=O	CHOP inh 98, L major viab 98 | CHOP confirm 90
Cc1ccc(C2(C(F)(F)F)NC(=O)N3C(=C2C#N)Nc2ccccc23)cc1 (stereo unspecified)	CHOP inh 107 | CHOP confirm inactive
CC(OC(=O)c1nn(C)c(=O)c2ccccc12)C(=O)Nc1ccc(S(N)(=O)=O)cc1 (stereo unspecified)	none (no result: CHOP inh, L major viab, Dynein transport)
COc1ccc(CC(=O)Nc2ccc(-c3noc(-c4cc(OC)c(OC)c(OC)c4)n3)cc2)cc1	none (no result: T cruzi repl)
O=C(NCCc1ccccc1)C1CCC(CNc2nc(=S)[nH]c3ccccc23)CC1 (stereo unspecified)	CHOP inh 103.8 | CHOP confirm inactive
O=C(CCl)Nc1cn(-c2ccccc2)nc1-c1ccc(F)cc1	CHOP inh 105.3, L major viab 84.4 | CHOP confirm 99.7
Cc1cc(O)c(NC(=O)c2cc([N+](=O)[O-])ccc2Cl)cc1C	none
Cc1cccc(/C=C/C(=O)c2cc(Br)ccc(=O)c2O)c1	CHOP inh 102, L major viab 100 | CHOP confirm 100
O=C(NNc1ccc(C2CCCCC2)cc1)C(O)(c1ccccc1)c1cccs1 (stereo unspecified)	CHOP inh 106, L major viab 99 | CHOP confirm inactive
Cc1ccc(NC(=O)C2=NNC(=O)CC2)cc1S(=O)(=O)Nc1ccc(SC(F)F)cc1	none (no result: CHOP inh, L major viab, T cruzi repl, Dynein transport)
Cc1cc(-c2[nH]nc3c2C(c2ccc(Cl)cc2)C(C#N)=C(N)O3)c(C)s1 (stereo unspecified)	CHOP inh 103 | CHOP confirm 104
CN(Cc1ccccc1)C(=O)CC(=O)N(C)Cc1ccccc1	none (no result: CHOP inh, L major viab, Dynein transport)
Cc1ccc(-n2c(N)c(C(=O)Nc3c(C)n(C)n(-c4ccccc4)c3=O)c3nc4ccccc4nc32)cc1	CHOP inh 107, L major viab 60 | CHOP confirm inactive
Nc1ccc2oc(-c3cc(Br)ccc3Cl)nc2c1	CHOP inh 96.9 | CHOP confirm 73.6
Cc1ccc(Nc2nc(N)c([N+](=O)[O-])c(N3CCC(C)CC3)n2)cc1C	CHOP inh 101.3 | CHOP confirm 102.1
CC(=O)c1cccc(NC(=O)CN2CCc3cc4c(cc3C2)OCCCO4)c1	none (no result: CHOP inh, L major viab, Dynein transport)
CCN(CC)S(=O)(=O)c1ccc(Cl)c(C(=O)N2CCc3ccccc32)c1	none (no result: T cruzi repl)
COCCC(=O)N1CCC(Oc2ccc(C(=O)N3CCCCC3CCO)cc2)CC1 (stereo unspecified)	none (no result: CHOP inh, L major viab, Dynein transport)
CCCCc1nc2cc(C(=O)N(C)C3CCOCC3)ccc2o1	none (no result: CHOP inh, L major viab, Dynein transport)
CCCn1c(=S)[nH]c2cc(C(=O)N3CCc4ccccc4C3)ccc2c1=O	CHOP inh 102 | CHOP confirm inactive
COc1cc(OC)c(C(=O)OCC(=O)Nc2ccc(S(=O)(=O)N3CCOCC3)cc2)cc1OC	none (no result: CHOP inh, L major viab, T cruzi repl, Dynein transport)
CC1C/C(=N/Nc2ccc([N+](=O)[O-])cc2[N+](=O)[O-])CC(C)(C)C1 (stereo unspecified)	none
C/C(=N\NC(=O)c1nn(C)c(C)c1Br)c1ccc(NC(=O)c2ccoc2C)cc1	CHOP inh 100 | CHOP confirm 115
O=C(Nc1nnc(-c2ccccc2Cl)o1)c1nc2ccccc2s1	CHOP inh 98.8 | CHOP confirm inactive
Cc1sc2ncn(CC(=O)Nc3cccc(S(N)(=O)=O)c3)c(=O)c2c1-c1ccccc1	none (no result: L major viab)
COc1ccc(C)cc1NC(=O)C1CCN(S(=O)(=O)c2ccc3c(c2)C(C)(C)C(=O)N3C)CC1	none (no result: CHOP inh, L major viab, Dynein transport)
Cc1ccc(C(C)C)c(OCCn2ccnc2C)c1	none (no result: CHOP inh, L major viab, Dynein transport)
Cc1cc(/C=N/n2cnnc2)c(C)n1-c1ccc(OCc2ccc(F)cc2)cc1	L major viab 77 (no result: CHOP inh) | CHOP confirm 111
COc1nc(-c2ccncc2)nc2ccccc12	none
C=C1C(=O)O[C@@H]2[C@H]1[C@@H](OC(=O)/C(C)=C/C)C/C(C)=C\C(=O)/C=C(\C)[C@@H]2O	CHOP inh 107 (no result: L major viab) | CHOP confirm inactive
CC(C)N1CCN(S(=O)(=O)c2ccccc2)CC1	none (no result: CHOP inh, L major viab, Dynein transport)
O=C(Nc1cccc2ncccc12)c1ccco1	none (no result: CHOP inh, L major viab, Dynein transport)
O=S(=O)(c1ccc(Cl)c(F)c1)N1CCC(c2nc(-c3ccncc3)no2)CC1	none
